According to ChEMBL document CHEMBL5329160, “Design, synthesis, and mechanistic study of 2-piperazineone-bearing peptidomimetics as novel HIV capsid modulators” (RSC Med Chem, 2023):

Tests used:
[1] = Selectivity index, ratio of CC50 for human MT4 cells to EC50 for HIV-2 ROD infected in human MT4 cells; assay type: toxicity, cell-based; conditions: read-out: Ratio CC50/EC50
[2] = test system: Human immunodeficiency virus 2; test: Antiviral activity against HIV-2 ROD infected in MT4 cells assessed as protection against virus induced cytotoxicity and measured after 5 days by MTT spectrophotometric assay; assay type: functional, organism-based; conditions: Human immunodeficiency virus 2, ROD, MT4, 120 h
[3] = Selectivity index, ratio of CC50 for human MT4 cells to EC50 for HIV-1 IIIB infected in human MT4 cells; assay type: toxicity, cell-based; conditions: read-out: Ratio CC50/EC50
[4] = test system: Human immunodeficiency virus 1; test: Antiviral activity against HIV-1 IIIB infected in MT4 cells assessed as protection against virus induced cytotoxicity incubated for 5 days by MTT assay; assay type: functional, organism-based; conditions: Human immunodeficiency virus 1, IIIB, MT4, 120 h
[5] = Cytotoxicity against human MT4 cells assessed as reduction in cell viability after 5 days by MTT assay; assay type: toxicity, cell-based; conditions: time 5 day
[6] = Metabolic stability in human liver assessed as intrinsic clearance at 1 uM preincubated for 10 mins followed by NADPH addition and measured after 60 mins; conditions: read-out: CLH
[7] = target: T1, Structural capsid protein (Human immunodeficiency virus 1, UniProt Q76129); test: Binding affinity to HIV-1 NL4-3 monomeric capsid protein by SPR analysis
In short: (§1)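 SPR binding isotherms averaged over 3 replicates, with error bars as SD.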

[8] = target: Structural capsid protein (Human immunodeficiency virus 1) (UniProt Q76129); test: Binding affinity to HIV-1 NL4-3 hexameric capsid protein assessed as Koff by SPR analysis; conditions: filed as modulator
[9] = target: T1, Structural capsid protein; test: Binding affinity to HIV-1 NL4-3 hexameric capsid protein by SPR analysis; in short: as §1
[10] = target: Structural capsid protein (Human immunodeficiency virus 1) (UniProt Q76129); test: Ratio of Kd for HIV-1 NL4-3 monomeric capsid protein to Kd for HIV-1 NL4-3 hexameric capsid protein

T1 sequence (Q76129 whole entry): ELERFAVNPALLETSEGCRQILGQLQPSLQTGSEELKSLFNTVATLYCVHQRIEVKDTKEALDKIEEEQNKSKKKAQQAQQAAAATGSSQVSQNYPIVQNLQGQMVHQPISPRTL
Sequence of Structural capsid protein (Human immunodeficiency virus 1) (Q76129 as listed by the source): as the sequence (Q76129 whole entry) above

| Compound | selectivity ratio [1] | EC50 [2] | selectivity ratio [3] | EC50 [4] | CC50 at 120 h [5] | CLint scaled at 1 µM [6] | Kd [7] | K [8] | Kd [9] | Ratio [10] |
| --- | --- | --- | --- | --- | --- | --- | --- | --- | --- | --- |
| COc1ccc(N(C)C(=O)[C@H](Cc2ccccc2)NC(=O)CN2CCN(C(=O)c3ccc(F)cc3)CC2=O)cc1 | 7 | 11 µM | < 1 | > 77 µM | 77 µM | – | – | – | – | – |
| COc1ccc(N(C)C(=O)[C@H](Cc2cc(F)cc(F)c2)NC(=O)CN2CCN(C(=O)c3ccc(F)cc3)CC2=O)cc1 | 3.7 | 21 µM | 3.8 | 20 µM | 77 µM | – | – | – | – | – |
| COc1ccc(N(C)C(=O)[C@H](Cc2ccccc2)NC(=O)CN2CCN(C(=O)c3ccccc3C(F)(F)F)CC2=O)cc1 | 45 | 2.9 µM | 6.2 | 21 µM | 130 µM | – | – | – | – | – |
| COc1ccc(N(C)C(=O)[C@H](Cc2ccccc2)NC(=O)CN2CCN(C(=O)c3ccccc3F)CC2=O)cc1 | 18 | 7.8 µM | 5.8 | 24 µM | 140 µM | – | – | – | – | – |
| COc1ccc(N(C)C(=O)[C@H](Cc2cc(F)cc(F)c2)NC(=O)CN2CCN(C(=O)c3cccc([N+](=O)[O-])c3)CC2=O)cc1 | < 1 | > 47 µM | 1.4 | 34 µM | 47 µM | – | – | – | – | – |
| COc1ccc(N(C)C(=O)[C@H](Cc2cc(F)cc(F)c2)NC(=O)CN2CCN(C(=O)c3ccccc3N)CC2=O)cc1 | 19 | 8.6 µM | 8.9 | 18 µM | 160 µM | – | – | – | – | – |
| COc1ccc(N(C)C(=O)[C@H](Cc2ccccc2)NC(=O)CN2CCN(C(=O)c3ccccc3)CC2=O)cc1 | > 67 | 3.6 µM | > 8.6 | 28 µM | > 240 µM | – | – | – | – | – |
| COc1ccc(N(C)C(=O)[C@H](Cc2ccccc2)NC(=O)CN2CCN(C(=O)c3cccc([N+](=O)[O-])c3)CC2=O)cc1 | < 1 | > 24 µM | < 1 | > 24 µM | 24 µM | – | – | – | – | – |
| COc1ccc(N(C)C(=O)[C@H](Cc2ccccc2)NC(=O)CN2CCN(C(=O)c3cccc(C(F)(F)F)c3)CC2=O)cc1 | < 1 | > 6.7 µM | < 1 | > 6.7 µM | 6.7 µM | – | – | – | – | – |
| COc1ccc(N(C)C(=O)[C@H](Cc2ccccc2)NC(=O)CN2CCN(C(=O)c3ccccc3N)CC2=O)cc1 | 30 | 5.4 µM | 7 | 23 µM | 160 µM | – | – | – | – | – |
| COc1ccc(N(C)C(=O)[C@H](Cc2cc(F)cc(F)c2)NC(=O)CN2CCN(C(=O)c3ccc([N+](=O)[O-])cc3)CC2=O)cc1 | < 1 | > 18 µM | < 1 | > 18 µM | 18 µM | – | – | – | – | – |
| COc1ccc(N(C)C(=O)[C@H](Cc2ccccc2)NC(=O)CN2CCN(C(=O)c3ccc(Br)cc3)CC2=O)cc1 | < 1 | > 11 µM | < 1 | > 11 µM | 11 µM | – | – | – | – | – |
| COc1ccc(C(=O)N2CCN(CC(=O)N[C@@H](Cc3ccccc3)C(=O)N(C)c3ccc(OC)cc3)C(=O)C2)cc1 | 5.2 | 21 µM | 4.2 | 26 µM | 110 µM | – | – | – | – | – |
| COc1ccc(N(C)C(=O)[C@H](Cc2ccccc2)NC(=O)CN2CCN(C(=O)c3ccc(C(F)(F)F)cc3)CC2=O)cc1 | – | ≥ 41 µM | – | ≥ 37 µM | 42 µM | – | – | – | – | – |
| COc1ccc(N(C)C(=O)[C@H](Cc2cc(F)cc(F)c2)NC(=O)CN2CCN(C(=O)c3ccc(Br)cc3)CC2=O)cc1 | < 1 | > 19 µM | < 1 | > 19 µM | 19 µM | – | – | – | – | – |
| COc1ccc(N(C)C(=O)[C@H](Cc2ccccc2)NC(=O)CN2CCN(C(=O)c3ccc(Cl)cc3)CC2=O)cc1 | < 1 | > 9 µM | < 1 | > 8.9 µM | 9 µM | – | – | – | – | – |
| COc1ccc(N(C)C(=O)[C@H](Cc2cc(F)cc(F)c2)NC(=O)CN2CCN(C(=O)c3cccc(N)c3)CC2=O)cc1 | > 14 | 16 µM | > 10 | 23 µM | > 220 µM | – | – | – | – | – |
| COc1ccc(N(C)C(=O)[C@H](Cc2ccccc2)NC(=O)CN2CCN(C(=O)c3ccc(N)cc3)CC2=O)cc1 | > 8.2 | 28 µM | > 11 | 21 µM | > 230 µM | – | – | – | – | – |

| Compound | selectivity ratio [1] | EC50 [2] | selectivity ratio [3] | EC50 [4] | CC50 at 120 h [5] | CLint scaled at 1 µM [6] | Kd [7] | K [8] | Kd [9] | Ratio [10] |
| --- | --- | --- | --- | --- | --- | --- | --- | --- | --- | --- |
| COc1ccc(N(C)C(=O)[C@H](Cc2cc(F)cc(F)c2)NC(=O)CN2CCN(C(=O)c3cccc(F)c3)CC2=O)cc1 | 7.6 | 13 µM | 4 | 25 µM | 99 µM | – | – | – | – | – |
| COc1ccc(N(C)C(=O)[C@H](Cc2cc(F)cc(F)c2)NC(=O)CN2CCN(C(=O)c3ccc(N)cc3)CC2=O)cc1 | > 6.9 | 32 µM | > 12 | 18 µM | > 220 µM | – | – | – | – | – |
| COc1ccc(N(C)C(=O)[C@H](Cc2cc(F)cc(F)c2)NC(=O)CN2CCN(C(=O)c3ccccc3F)CC2=O)cc1 | 26 | 5.3 µM | 6.4 | 22 µM | 140 µM | – | – | – | – | – |
| COc1ccc(N(C)C(=O)[C@H](Cc2ccccc2)NC(=O)CN2CCN(C(=O)c3ccc([N+](=O)[O-])cc3)CC2=O)cc1 | < 1 | > 16 µM | < 1 | > 16 µM | 16 µM | – | – | – | – | – |
| COc1ccc(N(C)C(=O)[C@H](Cc2cc(F)cc(F)c2)NC(=O)CN2CCN(C(=O)c3ccc(C(F)(F)F)cc3)CC2=O)cc1 | < 1 | > 18 µM | < 1 | > 18 µM | 18 µM | – | – | – | – | – |
| COc1ccc(N(C)C(=O)[C@H](Cc2ccccc2)NC(=O)CN2CCN(C(=O)c3cccc(F)c3)CC2=O)cc1 | > 50 | 4.6 µM | > 10 | 23 µM | > 230 µM | – | – | – | – | – |
| COC(=O)c1ccc(C(=O)N2CCN(CC(=O)N[C@@H](Cc3cc(F)cc(F)c3)C(=O)N(C)c3ccc(OC)cc3)C(=O)C2)cc1 | 4.6 | 26 µM | 6.7 | 18 µM | 120 µM | – | – | – | – | – |
| COc1ccc(N(C)C(=O)[C@H](Cc2ccccc2)NC(=O)CN2CCN(C(=O)c3ccc(C)cc3)CC2=O)cc1 | 7 | 9.2 µM | 1.9 | 33 µM | 64 µM | – | – | – | – | – |
| O=C(O)Cc1ccccc1Nc1c(Cl)cccc1Cl [DICLOFENAC] | – | – | – | – | – | 3.3 mL/min/kg | – | – | – | – |
| COc1ccc(N(C)C(=O)[C@H](Cc2cc(F)cc(F)c2)NC(=O)CN2CCN(C(=O)c3ccccc3C(F)(F)F)CC2=O)cc1 | 22 | 5 µM | 9.2 | 12 µM | 110 µM | – | 12 µM | 0.25 s⁻¹ | 5.3 µM | 2.2 |
| COc1ccc(N(C)C(=O)[C@H](Cc2cc(F)cc(F)c2)NC(=O)CN2CCN(C(=O)c3ccc(C)cc3)CC2=O)cc1 | 2.1 | 35 µM | 2.3 | 32 µM | 74 µM | – | – | – | – | – |
| COc1ccc(N(C)C(=O)[C@H](Cc2cc(F)cc(F)c2)NC(=O)CN2CCN(C(=O)c3ccc(Cl)cc3)CC2=O)cc1 | < 1 | > 19 µM | < 1 | > 19 µM | 19 µM | – | – | – | – | – |
| COC(=O)c1ccc(C(=O)N2CCN(CC(=O)N[C@@H](Cc3ccccc3)C(=O)N(C)c3ccc(OC)cc3)C(=O)C2)cc1 | 8.3 | 24 µM | < 1 | > 190 µM | 200 µM | – | – | – | – | – |
| COc1ccc(N(C)C(=O)[C@H](Cc2ccccc2)NC(=O)CN2CCN(C(=O)c3ccccc3[N+](=O)[O-])CC2=O)cc1 | 72 | 2.5 µM | 8.2 | 22 µM | 180 µM | – | – | – | – | – |
| COc1ccc(N(C)C(=O)[C@H](Cc2cc(F)cc(F)c2)NC(=O)CN2CCN(C(=O)c3ccccc3)CC2=O)cc1 | – | 12 µM | 4.4 | 25 µM | 110 µM | – | – | – | – | – |
| COc1ccc(C(=O)N2CCN(CC(=O)N[C@@H](Cc3cc(F)cc(F)c3)C(=O)N(C)c3ccc(OC)cc3)C(=O)C2)cc1 | 3.1 | 31 µM | 4 | 24 µM | 96 µM | – | – | – | – | – |
| COc1ccc(N(C)C(=O)[C@H](Cc2ccccc2)NC(=O)CN2CCN(C(=O)c3cccc(N)c3)CC2=O)cc1 | > 8.5 | 27 µM | ≥ 1 | ≥ 200 µM | > 230 µM | – | – | – | – | – |
| COc1ccc(N(C)C(=O)[C@H](Cc2cc(F)cc(F)c2)NC(=O)CN2CCN(C(=O)c3cccc(C(F)(F)F)c3)CC2=O)cc1 | < 1 | > 3.7 µM | < 1 | > 3.7 µM | 3.7 µM | – | – | – | – | – |
